# ChEMBL document CHEMBL1126191, “New antiinflammatory agents. 2. 5-Phenyl-3H-imidazo[4,5-c][1,8]naphthyridin-4(5H)-ones: a new class of nonsteroidal antiinflammatory agents with potent activity like glucocorticoids” (J Med Chem, 1992)
# How the values were obtained:
# [1] = test system: Rattus norvegicus; test: Antiinflammatory effect (oral administration), on zymosan-induced rat paw edema at 25 mg/kg; type: functional
# In short: (§1)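 Oral dosing in 5% arabic gum suspension to male Wistar rats (~150 g, n=5) 1 h before subplantar injection of 1% zymosan in saline into the hind paw. Paw volume was read by plethysmograph before dosing and 4 h after zymosan.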
# [2] = test system: Rattus norvegicus; test: Antiinflammatory effect (oral administration), on rat reversed passive Arthus reaction-induced paw edema at 5 mg/kg; type: functional
# In short: (§2)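 Reversed passive Arthus: male Wistar rats (~150 g, n=5) were dosed orally with compound in 5% arabic gum. Paw volume was measured by plethysmograph before dosing and 2 h after antigen. % inhibition was calculated vs controls, and ED50 came from log-dose linear regression.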
# [3] = test system: Rattus norvegicus; test: Antiinflammatory effect in rat paw edema model following 50 mg/kg p.o. administration.; type: functional; conditions: route oral
# [4] = test system: Rattus norvegicus; test: Antiinflammatory effect of the compound (oral administration) on rat paw edema model (reversed passive Arthus reaction-induced paw edema, RPAR); type: functional; in short: as §2
# [5] = test system: Mus musculus; test: Acute lethal toxicity (peroral administration), determined by observing the mortality for 7 days after the administration in mouse; type: organism-based; conditions: in vivo, po, 168 h
# In short: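 Male dd mice of 20-25 g, three per group, given compound by mouth once. Mortality followed for 7 days, and the minimum lethal dose (MLD) was recorded in mg/kg po.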
# [6] = test system: Rattus norvegicus; test: Dose of the compound (oral administration) showing antiinflammatory effect on rat paw edema model (carrageenan-induced paw edema, CPE); type: functional
# [7] = test system: Rattus norvegicus; test: Dose of the compound (oral administration) showing antiinflammatory effect on rat paw edema model (reversed passive Arthus reaction-induced paw edema, RPAR); type: functional; in short: as §2
# [8] = test system: Rattus norvegicus; test: Oral dose required for antiinflammatory effect on zymosan induced rat paw edema.; type: functional; in short: as §1
# [9] = test system: Rattus norvegicus; test: Antiinflammatory effect of the compound(oral administration) on rat paw edema model(carrageenan-induced paw edema) at 50 mg/kg; type: functional
# [10] = test system: Rattus norvegicus; test: Antiinflammatory effect (oral administration) on rat paw edema model (reversed passive Arthus reaction-induced paw edema) at 10 mg/kg; type: functional; in short: as §2
# [11] = test system: Rattus norvegicus; test: Antiinflammatory effect of the compound(oral administration) on rat paw edema model(zymosan-induced paw edema) at 50 mg/kg; type: functional; in short: as §1
# [12] = test system: Rattus norvegicus; test: Antiinflammatory effect (oral administration) on rat paw edema model (reversed passive Arthus reaction-induced paw edema) at 100 mg/kg; type: functional; in short: as §2
SMILES,inhibition in vivo at 25 mg/kg [1] [%],inhibition in vivo at 5 mg/kg [2] [%],inhibition in vivo at 50 mg/kg [3] [%],Inhibition [4] [%],MLD [5] [mg/kg],ED40 [6] [mg/kg],ED50 [7] [mg/kg],ED40 [8] [mg/kg],inhibition in vivo at 50 mg/kg [9] [%],inhibition in vivo at 10 mg/kg [10] [%],inhibition in vivo at 50 mg/kg [11] [%],inhibition in vivo at 100 mg/kg [12] [%]
Cc1ccc(C)c(Cn2cnc3c4cccnc4n(-c4ccccc4)c(=O)c32)c1,10.1,-3.5,1.2,–,–,–,–,–,–,–,–,–
CCCn1cnc2c3cccnc3n(-c3ccccc3)c(=O)c21,61.2,–,–,74.4,200,15.9,2,1.3,57.3,–,–,–
Cc1cccc(Cn2cnc3c4cccnc4n(-c4ccccc4)c(=O)c32)c1,33.3,–,–,–,–,–,–,–,18.4,33.5,–,–
CCOCCn1cnc2c3cccnc3n(-c3ccccc3)c(=O)c21,57.4,50.3,–,–,> 300,15.5,3.2,6,56.7,–,–,–
O=c1c2c(ncn2C/C=C/c2ccccc2)c2cccnc2n1-c1ccccc1,34.2,17.5,26.3,–,> 300,–,–,–,–,–,–,–
COc1ccc(Cn2cnc3c4cccnc4n(-c4ccccc4)c(=O)c32)cc1,66.9,59.2,37.8,–,> 300,–,2.3,0.93,–,–,–,–
CC(=O)Cn1cnc2c3cccnc3n(-c3ccccc3)c(=O)c21,53.7,57.7,–,–,> 200,40,4.5,3.9,41.3,–,–,–
CCn1cnc2c(=O)n(-c3ccccc3)c3ncccc3c21,13.5,3.5,–,–,> 300,–,–,–,–,–,–,–
CCOC(=O)Cn1cnc2c3cccnc3n(-c3ccccc3)c(=O)c21,5,9.9,–,–,–,–,–,–,23.1,–,–,–
CC(O)Cn1cnc2c3cccnc3n(-c3ccccc3)c(=O)c21 (stereo unspecified),74.7,61.8,–,–,300,7.8,1.9,4.5,48,–,–,–
O=c1c2c(ncn2Cc2cccc(Br)c2)c2cccnc2n1-c1ccccc1,–,–,26.9,–,–,–,–,–,–,17.2,–,–
O=c1c2c(ncn2Cc2cccc([N+](=O)[O-])c2)c2cccnc2n1-c1ccccc1,35.7,43.9,33.1,–,–,–,–,–,–,–,–,–
O=c1c2c(ncn2Cc2ccc([N+](=O)[O-])cc2)c2cccnc2n1-c1ccccc1,45.6,22.2,35.9,–,> 300,–,–,3.5,–,–,–,–
O=c1c2c(ncn2CC2CCCCC2)c2cccnc2n1-c1ccccc1,49.8,–,34.7,–,> 300,–,5.7,11.8,–,62.9,–,–
COC(=O)c1ccc(Cn2cnc3c4cccnc4n(-c4ccccc4)c(=O)c32)cc1,–,9.2,–,–,–,–,–,–,8.7,–,9.9,–
CCCCn1cnc2c3cccnc3n(-c3ccccc3)c(=O)c21,55.5,49.9,–,–,300,15.4,4.8,2.1,45.8,–,–,–
Cc1nc2c3cccnc3n(-c3ccccc3)c(=O)c2n1Cc1ccccc1,19.2,6.5,–,–,–,–,–,–,4.7,–,–,–
Cc1ccc(Cn2cnc3c4cccnc4n(-c4ccccc4)c(=O)c32)cc1,56.2,67.4,39.2,–,> 300,–,1.9,3.5,–,–,–,–
COc1cccc(Cn2cnc3c4cccnc4n(-c4ccccc4)c(=O)c32)c1,43.5,–,13,–,–,–,–,–,–,24,–,–
C[C@]12C=CC(=O)C=C1CC[C@@H]1[C@@H]2[C@@H](O)C[C@@]2(C)[C@H]1CC[C@]2(O)C(=O)CO [PREDNISOLONE],–,–,–,–,> 300,4.7,74.2,1.2,–,–,–,–
NC(=O)N1C(=O)/C(=C(\O)c2cccs2)c2cc(Cl)ccc21 [TENIDAP],–,–,–,–,> 300,14.8,–,41.2,–,–,–,4.8
